From ChEMBL document CHEMBL1156892, “Synthesis and in vitro evaluation of bisphosphonated glycopeptide prodrugs for the treatment of osteomyelitis” (Bioorg Med Chem Lett, 2010) come the findings set out here.

Structures are written as SMILES. Values after ≈ are worked out from the molar mass of the structure shown.

For series [1], the system named is Staphylococcus aureus. The series can be described thus: Antibacterial activity against Staphylococcus aureus ATCC 13709 in cation adjusted Mueller-Hinton broth by […] assay. The class given is functional. Put shortly: (§1)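 MIC determination against S. aureus ATCC13709. Medium is cation-adjusted Mueller-Hinton broth, alone or supplemented with mouse, human or rat serum as specified per line.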
In general terms: In agar diffusion tests the substance spreads into inoculated agar from a disc or well.

For series [2], the system named is Staphylococcus aureus. Description: Antibacterial activity against Staphylococcus aureus ATCC 13709 in cation adjusted Mueller-Hinton broth by […] assay in presence of 50% mouse serum. Format: functional. Put shortly:
as §1

In series [3] the test system is Staphylococcus aureus. Description: Antibacterial activity against Staphylococcus aureus ATCC 13709 in cation adjusted Mueller-Hinton broth by […] assay in presence of 50% human serum. The class given is functional. An outline of the steps:
as §1

The species named for series [4] is Oryctolagus cuniculus. Description: Binding affinity to rabbit bone assessed as drug level bound to bone powder at 0.25 to 4 ug/ml after 24 hrs. Format: tissue-based. Conditions: Bone element.
Series [5] relates to Staphylococcus aureus. The series can be described thus: Antibacterial activity against Staphylococcus aureus ATCC 13709 in cation adjusted Mueller-Hinton broth by […] assay in presence of 50% rat serum. Format: functional. An outline of the steps:
as §1

Series [6] has as its system Streptococcus pneumoniae. The series can be described thus: Antibacterial activity against Streptococcus pneumoniae ATCC 700902 by agar diffusion assay. The class given is functional.
In series [7] the test system is Staphylococcus aureus. The series can be described thus: Antibacterial activity against Staphylococcus aureus ATCC 13709 in cation adjusted Mueller-Hinton broth by […] assay in presence of 50% mouse serum in absence of polysorbate-80. The class given is functional. An outline of the steps: (§2)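 MIC against S. aureus ATCC13709 in cation-adjusted Mueller-Hinton broth, alone or with mouse, human or rat serum, run without polysorbate-80 in the medium.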

Series [8] has as its system Staphylococcus aureus. Description: Antibacterial activity against Staphylococcus aureus ATCC 13709 in cation adjusted Mueller-Hinton broth by […] assay in absence of polysorbate-80. The class given is functional. Put shortly: as §2
Series [9] relates to Staphylococcus aureus. The series can be described thus: Antibacterial activity against Staphylococcus aureus ATCC 13709 in cation adjusted Mueller-Hinton broth by […] assay in presence of 50% rat serum in absence of polysorbate-80. The class given is functional. Put shortly: as §2
Series [10] has as its system Staphylococcus aureus. Description: Antibacterial activity against Staphylococcus aureus ATCC 13709 in cation adjusted Mueller-Hinton broth by […] assay in presence of 50% human serum in absence of polysorbate-80. Format: functional. An outline of the steps: as §2
Series [11] in a line: Stability in phosphate buffered saline assessed as conversion of drug to oritavancin after 24 hrs. The class given is physicochemical. The settings on record: buffer, BLD = below limit of detection. Put shortly:
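Prodrugs incubated 24 h in phosphate-buffered saline. Regeneration of parent drug is expressed as % conversion. Parallel incubations were run in 50% rat or human serum diluted in PBS to assess enzymatic cleavage.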

Usually MIC stands for the smallest concentration in the dilution series that meets the test's criterion for growth inhibition. Turning to `CC(C)C[C@H](C(=O)N[C@H]1C(=O)N[C@@H](CC(N)=O)C(=O)N[C@H]2C(=O)N[C@H]3C(=O)N[C@H](C(=O)N[C@H](C(=O)O)c4cc(O)cc(O)c4-c4cc3ccc4O)[C@H](O[C@H]3C[C@](C)(N)[C@@H](O)[C@H](C)O3)c3cc(Cl)c(c(Cl)c3)Oc3cc2cc(c3O[C@H]2O[C@@H](CO)[C@@H](O)[C@H](O)[C@H]2O[C@@H]2C[C@@](C)(NCc3ccc(-c4ccc(Cl)cc4)cc3)[C@@H](O)[C@@H](C)O2)Oc2ccc(cc2Cl)[C@H]1O)N(C)C(=O)CC(P(=O)(O)O)P(=O)(O)O`, the minimal inhibitory concentration (MIC) is 32 µg/mL (≈ 15.7 µM) in series [1], 4 µg/mL in series [2], 32 µg/mL in series [3] and 4 µg/mL in series [5]. The Activity in series [4] amounted to 99.9%.
Turning to `CN[C@H](CC(C)C)C(=O)N[C@H]1C(=O)N[C@@H](CC(N)=O)C(=O)N[C@H]2C(=O)N[C@H]3C(=O)N[C@H](C(=O)N[C@H](C(=O)OCC(=O)NC(P(=O)(O)O)P(=O)(O)O)c4cc(O)cc(O)c4-c4cc3ccc4O)[C@H](O[C@H]3C[C@](C)(N)[C@@H](O)[C@H](C)O3)c3cc(Cl)c(c(Cl)c3)Oc3cc2cc(c3O[C@H]2O[C@@H](CO)[C@@H](O)[C@H](O)[C@H]2O[C@@H]2C[C@@](C)(NCc3ccc(-c4ccc(Cl)cc4)cc3)[C@@H](O)[C@@H](C)O2)Oc2ccc(cc2Cl)[C@H]1O`, the MIC is 16 µg/mL (≈ 7.77 µM) in series [1], 2 µg/mL in [2], 32 µg/mL in [3] and 2 µg/mL in series [5]. Moreover, the Activity in [4] was found to be 97.6%.
Regarding `CN[C@H](CC(C)C)C(=O)N[C@H]1C(=O)N[C@@H](CC(N)=O)C(=O)N[C@H]2C(=O)N[C@H]3C(=O)N[C@H](C(=O)N[C@H](C(=O)OCC(=O)NC(P(=O)(O)O)P(=O)(O)O)c4cc(O)cc(O)c4-c4cc3ccc4O)[C@H](O)c3cc(Cl)c(c(Cl)c3)Oc3cc2cc(c3O[C@H]2O[C@@H](CO)[C@@H](O)[C@H](O)[C@H]2O[C@@H]2C[C@@](C)(N)[C@@H](O)[C@@H](C)O2)Oc2ccc(cc2Cl)[C@H]1O`, the MIC stood at 16 µg/mL (≈ 9.33 µM) in [1], 16 µg/mL in [2], 8 µg/mL in series [3] and 32 µg/mL in series [5]. Also, the Activity in [4] stood at 96.5%.
Take `CN[C@H](CC(C)C)C(=O)N[C@H]1C(=O)N[C@@H](CC(N)=O)C(=O)N[C@H]2C(=O)N[C@H]3C(=O)N[C@H](C(=O)N[C@H](C(=O)OCC(=O)Nc4ccc(CC(P(=O)(O)O)P(=O)(O)O)cc4)c4cc(O)cc(O)c4-c4cc3ccc4O)[C@H](O)c3cc(Cl)c(c(Cl)c3)Oc3cc2cc(c3O[C@H]2O[C@@H](CO)[C@@H](O)[C@H](O)[C@H]2O[C@@H]2C[C@@](C)(N)[C@@H](O)[C@@H](C)O2)Oc2ccc(cc2Cl)[C@H]1O`: the MIC in [1] stood at 16 µg/mL (≈ 8.86 µM); in series [2], 16 µg/mL; in [3], 16 µg/mL; in series [5] it was 32 µg/mL. The Activity in [4] came to 96.7%.
Turning to `CN[C@H](CC(C)C)C(=O)N[C@H]1C(=O)N[C@@H](CC(N)=O)C(=O)N[C@H]2C(=O)N[C@H]3C(=O)N[C@H](C(=O)N[C@H](C(=O)O)c4cc(O)cc(O)c4-c4cc3ccc4O)[C@H](O[C@H]3C[C@](C)(N)[C@@H](O)[C@H](C)O3)c3ccc(c(Cl)c3)Oc3cc2cc(c3O[C@@H]2O[C@H](CO)[C@@H](O)[C@H](O)[C@H]2O[C@H]2C[C@](C)(NCc3ccc(-c4ccc(Cl)cc4)cc3)[C@@H](O)[C@H](C)O2)Oc2ccc(cc2Cl)[C@H]1O` [ORITAVANCIN], the MIC in series [6] was 0.001 µg/mL (≈ 0.000558 µM); in series [7], 2 µg/mL; in series [8], 0.5 µg/mL (≈ 0.279 µM); in series [9], 0.25 µg/mL; in series [10] it was 1 µg/mL.
Turning to `CC(C)C[C@H](C(=O)N[C@H]1C(=O)N[C@@H](CC(N)=O)C(=O)N[C@H]2C(=O)N[C@H]3C(=O)N[C@H](C(=O)N[C@H](C(=O)O)c4cc(O)cc(O)c4-c4cc3ccc4O)[C@H](O[C@H]3C[C@](C)(N)[C@@H](O)[C@H](C)O3)c3cc(Cl)c(c(Cl)c3)Oc3cc2cc(c3O[C@H]2O[C@@H](CO)[C@@H](O)[C@H](O)[C@H]2O[C@@H]2C[C@@](C)(NCc3ccc(-c4ccc(Cl)cc4)cc3)[C@@H](O)[C@@H](C)O2)Oc2ccc(cc2Cl)[C@H]1O)N(C)C(=O)OCOC(=O)CCCC(P(=O)(O)O)P(=O)(O)O`, the MIC in series [1] is 32 µg/mL (≈ 14.9 µM); in series [2] it was 32 µg/mL; in series [3], > 32 µg/mL; in series [5], 32 µg/mL. The figures for the Activity in [4] and in [11] were 99.9% and “BLD”, respectively.
As to `CC(C)C[C@H](C(=O)N[C@H]1C(=O)N[C@@H](CC(N)=O)C(=O)N[C@H]2C(=O)N[C@H]3C(=O)N[C@H](C(=O)N[C@H](C(=O)O)c4cc(O)cc(O)c4-c4cc3ccc4O)[C@H](O[C@H]3C[C@](C)(N)[C@@H](O)[C@H](C)O3)c3cc(Cl)c(c(Cl)c3)Oc3cc2cc(c3O[C@H]2O[C@@H](CO)[C@@H](O)[C@H](O)[C@H]2O[C@@H]2C[C@@](C)(NCc3ccc(-c4ccc(Cl)cc4)cc3)[C@@H](O)[C@@H](C)O2)Oc2ccc(cc2Cl)[C@H]1O)N(C)C(=O)OCOC(=O)CCC(P(=O)(O)O)P(=O)(O)O`, the MIC was determined as 8 µg/mL (≈ 3.75 µM) in [1], 0.5 µg/mL in series [2], 4 µg/mL in [3] and 1 µg/mL in series [5]. For the same molecule, the Activity in series [4] came out at 96.9%.
Taken in the same sequence, the figures for `CC(C)C[C@H](C(=O)N[C@H]1C(=O)N[C@@H](CC(N)=O)C(=O)N[C@H]2C(=O)N[C@H]3C(=O)N[C@H](C(=O)N[C@H](C(=O)O)c4cc(O)cc(O)c4-c4cc3ccc4O)[C@H](O[C@H]3C[C@](C)(N)[C@@H](O)[C@H](C)O3)c3cc(Cl)c(c(Cl)c3)Oc3cc2cc(c3O[C@H]2O[C@@H](CO)[C@@H](O)[C@H](O)[C@H]2O[C@@H]2C[C@@](C)(NCc3ccc(-c4ccc(Cl)cc4)cc3)[C@@H](O)[C@@H](C)O2)Oc2ccc(cc2Cl)[C@H]1O)N(C)C(=O)CCC(P(=O)(O)O)P(=O)(O)O` were > 32 µg/mL, > 32 µg/mL, > 32 µg/mL, > 32 µg/mL and 99.8%.
For `CN[C@H](CC(C)C)C(=O)N[C@H]1C(=O)N[C@@H](CC(N)=O)C(=O)N[C@H]2C(=O)N[C@H]3C(=O)N[C@H](C(=O)N[C@H](C(=O)OCC(=O)Nc4ccc(CC(P(=O)(O)O)P(=O)(O)O)cc4)c4cc(O)cc(O)c4-c4cc3ccc4O)[C@H](O[C@H]3C[C@](C)(N)[C@@H](O)[C@H](C)O3)c3cc(Cl)c(c(Cl)c3)Oc3cc2cc(c3O[C@H]2O[C@@H](CO)[C@@H](O)[C@H](O)[C@H]2O[C@@H]2C[C@@](C)(NCc3ccc(-c4ccc(Cl)cc4)cc3)[C@@H](O)[C@@H](C)O2)Oc2ccc(cc2Cl)[C@H]1O`, the MIC in series [1] was > 32 µg/mL; in series [2] it was 8 µg/mL; in series [3] it was > 32 µg/mL; in series [5] it was 8 µg/mL.
